Data taken from ChEMBL document CHEMBL4196195, “( R)- N-(1-Methyl-2-hydroxyethyl)-13-( S)-methyl-arachidonamide (AMG315): A Novel Chiral Potent Endocannabinoid Ligand with Stability to Metabolizing Enzymes” (J Med Chem, 2018).
Active and inactive are the calls of the source.

Columns and labels:
Mus musculus [1] = test: Antiallodynic activity in CD1 mouse model of CFA-induced inflammatory pain assessed as increase in CFA-reduced mechanical paw withdrawal threshold at 20 mg/kg, ip measured at 10 mins post injection; assay type: functional, organism-based
In short: (§1)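 Adult male mice (39 ± 10 g), wild-type CD1 or CB1 KO on CD1 background, single housed. CFA:saline 1:1 (20 μL) injected intraplantar into right hind paw; 48 h allowed before dosing. Drug given ip in 5 mL/kg, vehicle group included. Electronic von Frey (90 g probe) after ≥30 min habituation, read in duplicate per paw, at baseline, 48 h post-CFA and 10, 30, 60, 120 min post-dose. Two-way mixed ANOVA with Bonferroni post hoc tests.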

Cannabinoid receptor 2 [2] = target: Cannabinoid receptor 2 (Mus musculus, UniProt P47936); test: Displacement of [3H]CP-55,940 from mouse CB2 receptor expressed in HEK293 cell membranes in absence of FAAH inhibitor PMSF by radioligand binding assay
Chain of Cannabinoid receptor 2 (Mus musculus, UniProt P47936) (P47936 whole entry): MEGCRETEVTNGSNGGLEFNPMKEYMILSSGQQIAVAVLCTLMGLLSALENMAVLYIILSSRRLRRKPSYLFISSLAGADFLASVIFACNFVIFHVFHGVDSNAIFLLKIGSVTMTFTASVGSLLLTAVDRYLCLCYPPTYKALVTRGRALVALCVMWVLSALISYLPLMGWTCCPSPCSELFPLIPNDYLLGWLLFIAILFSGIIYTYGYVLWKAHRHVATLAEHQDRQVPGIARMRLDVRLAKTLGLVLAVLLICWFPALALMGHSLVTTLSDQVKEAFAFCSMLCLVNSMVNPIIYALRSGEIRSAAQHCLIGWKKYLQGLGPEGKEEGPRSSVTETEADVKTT
In short: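 Membranes from HEK293 cells expressing human or mouse CB2 (preparations lacking FAAH activity), competing against [3H]CP-55,940. IC50 by nonlinear regression, converted to Ki. Three independent experiments run in triplicate; Ki is the mean of the three.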

[3] = target: T1, FAAH (fatty-acid amide hydrolase 1) (Homo sapiens, UniProt O00519); test: Stability assessed as half life for human FAAH-mediated compound hydrolysis by LC-MS/MS analysis; assay type: ADME; conditions: human FAAH (fatty-acid amide hydrolase 1)
T1 sequence (O00519 whole entry): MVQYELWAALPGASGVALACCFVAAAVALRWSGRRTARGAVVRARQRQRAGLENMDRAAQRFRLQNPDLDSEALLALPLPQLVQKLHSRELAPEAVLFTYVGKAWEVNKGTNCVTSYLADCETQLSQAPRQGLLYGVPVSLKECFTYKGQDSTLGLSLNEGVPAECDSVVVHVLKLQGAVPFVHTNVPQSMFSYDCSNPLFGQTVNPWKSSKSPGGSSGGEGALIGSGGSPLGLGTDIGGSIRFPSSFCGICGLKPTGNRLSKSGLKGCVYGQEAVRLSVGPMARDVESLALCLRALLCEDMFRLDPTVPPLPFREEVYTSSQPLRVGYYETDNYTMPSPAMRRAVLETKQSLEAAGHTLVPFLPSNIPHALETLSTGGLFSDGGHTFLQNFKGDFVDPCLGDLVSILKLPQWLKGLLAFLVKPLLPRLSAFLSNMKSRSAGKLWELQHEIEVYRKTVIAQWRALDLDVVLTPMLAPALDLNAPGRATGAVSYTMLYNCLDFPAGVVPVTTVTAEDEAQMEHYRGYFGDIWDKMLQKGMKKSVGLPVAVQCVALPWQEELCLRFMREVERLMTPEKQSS
In short: (§2)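 Expressed, partially purified rat or human FAAH incubated with compound, or AEA as reference substrate, for 30 min. Aliquots at time points quenched in acetonitrile to precipitate protein. Remaining compound measured by LC-MS/MS on a cyano column with 10 mM ammonium acetate pH 7.3/methanol at 0.5 mL/min.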

Mus musculus [4] = test: Antiallodynic activity in CD1 mouse model of CFA-induced inflammatory pain assessed as increase in CFA-reduced mechanical paw withdrawal threshold at 20 mg/kg, ip measured at 30 mins post injection; assay type: functional, organism-based; in short: as §1
[5] = target: Cannabinoid receptor 1 (Rattus norvegicus) (UniProt P20272); test: Agonist activity at rat CB1 receptor expressed in HEK293 cells assessed as inhibition of forskolin-induced cAMP accumulation incubated for 30 mins relative to 500 nM CP-55,940; assay type: functional, cell-based
Chain of Cannabinoid receptor 1 (Rattus norvegicus) (P20272 whole entry): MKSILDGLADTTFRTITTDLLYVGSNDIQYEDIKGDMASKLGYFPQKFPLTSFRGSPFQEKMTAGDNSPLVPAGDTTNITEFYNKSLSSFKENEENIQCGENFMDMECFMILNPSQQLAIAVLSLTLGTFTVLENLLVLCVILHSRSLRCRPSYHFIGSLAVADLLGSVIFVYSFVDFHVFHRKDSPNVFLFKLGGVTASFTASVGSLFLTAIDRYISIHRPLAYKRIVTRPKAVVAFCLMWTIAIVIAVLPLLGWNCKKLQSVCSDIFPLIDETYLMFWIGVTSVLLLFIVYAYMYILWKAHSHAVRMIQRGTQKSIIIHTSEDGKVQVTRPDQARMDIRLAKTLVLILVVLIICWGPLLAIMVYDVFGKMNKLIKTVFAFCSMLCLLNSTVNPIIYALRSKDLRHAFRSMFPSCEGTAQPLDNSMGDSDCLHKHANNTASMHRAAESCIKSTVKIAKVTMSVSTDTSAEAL

[6] = target: T2, FAAH (fatty-acid amide hydrolase 1) (Rattus norvegicus, UniProt P97612); test: Stability assessed as half life for rat FAAH-mediated compound hydrolysis by LC-MS/MS analysis; assay type: ADME; conditions: rat FAAH (fatty-acid amide hydrolase 1); in short: as §2
T2 sequence (P97612 whole entry): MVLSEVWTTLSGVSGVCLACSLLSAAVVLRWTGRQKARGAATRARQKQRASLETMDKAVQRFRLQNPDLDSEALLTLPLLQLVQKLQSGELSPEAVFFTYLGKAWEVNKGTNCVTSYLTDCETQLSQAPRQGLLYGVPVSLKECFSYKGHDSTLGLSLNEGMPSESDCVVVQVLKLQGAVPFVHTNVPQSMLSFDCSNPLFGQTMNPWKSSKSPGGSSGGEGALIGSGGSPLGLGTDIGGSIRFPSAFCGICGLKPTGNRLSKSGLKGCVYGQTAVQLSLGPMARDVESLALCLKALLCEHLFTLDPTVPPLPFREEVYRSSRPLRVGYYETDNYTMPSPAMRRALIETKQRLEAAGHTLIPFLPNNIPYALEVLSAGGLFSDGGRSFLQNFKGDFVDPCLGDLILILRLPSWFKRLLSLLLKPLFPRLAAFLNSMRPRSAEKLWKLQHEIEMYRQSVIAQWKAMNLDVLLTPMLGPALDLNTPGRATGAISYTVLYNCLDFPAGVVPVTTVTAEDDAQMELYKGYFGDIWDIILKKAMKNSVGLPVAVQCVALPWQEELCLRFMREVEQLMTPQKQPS

Cannabinoid receptor 1 [7] = target: T3, Cannabinoid receptor 1 (Rattus norvegicus, UniProt P20272); test: Agonist activity at rat CB1 receptor expressed in HEK293 cells assessed as inhibition of forskolin-induced cAMP accumulation incubated for 30 mins; assay type: functional, cell-based
T3 sequence (P20272 whole entry): as the sequence (P20272 whole entry) above
In short: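 HEK293 cells stably expressing rCB1, harvested with nonenzymatic dissociation reagent, washed in HBSS, 1000–1500 cells/well. Test compound at various concentrations with forskolin (2 μM final) in stimulation buffer, 30 min at room temperature. cAMP read by TR-FRET (Eu-cAMP tracer plus ULight anti-cAMP, 60 min room temperature). Forskolin-stimulated cAMP set to 100%. EC50 from nonlinear regression; two independent experiments in triplicate.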

Cannabinoid receptor 2 [8] = target: Cannabinoid receptor 2 (Homo sapiens, UniProt P34972); test: Displacement of [3H]CP-55,940 from human CB2 receptor expressed in HEK293 cell membranes in absence of FAAH inhibitor PMSF by radioligand binding assay
Chain of Cannabinoid receptor 2 (Homo sapiens, UniProt P34972) (P34972 whole entry): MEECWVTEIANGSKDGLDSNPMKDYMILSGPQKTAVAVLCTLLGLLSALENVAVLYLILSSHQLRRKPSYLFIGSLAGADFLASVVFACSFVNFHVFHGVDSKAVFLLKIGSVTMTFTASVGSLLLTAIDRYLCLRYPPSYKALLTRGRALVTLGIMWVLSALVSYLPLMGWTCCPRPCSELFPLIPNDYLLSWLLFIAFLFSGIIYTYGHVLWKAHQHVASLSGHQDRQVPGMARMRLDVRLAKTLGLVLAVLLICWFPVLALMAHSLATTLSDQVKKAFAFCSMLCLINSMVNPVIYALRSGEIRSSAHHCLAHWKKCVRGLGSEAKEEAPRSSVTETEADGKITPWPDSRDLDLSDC

Cannabinoid receptor 1 [9] = target: T3, Cannabinoid receptor 1; test: Displacement of [3H]CP-55,940 from CB1 receptor in rat brain membranes in absence of FAAH inhibitor PMSF by radioligand binding assay; assay type: cell membranes, Membrane
Cannabinoid receptor 1 [10] = target: T3, Cannabinoid receptor 1; test: Displacement of [3H]CP-55,940 from CB1 receptor in rat brain membranes in presence of FAAH inhibitor PMSF by radioligand binding assay; assay type: cell membranes, Membrane
[11] = target: T1, FAAH (fatty-acid amide hydrolase 1); test: Stability assessed as human FAAH-mediated compound hydrolysis by LC-MS/MS analysis; assay type: ADME; conditions: human FAAH (fatty-acid amide hydrolase 1), read-out: Stability; in short: as §2
[12] = target: T4, Prostaglandin G/H synthase 2 (Mus musculus, UniProt Q05769); test: Stability assessed as mouse COX2-mediated compound oxidation by measuring oxygen consumption by polarographic assay; assay type: ADME
T4 sequence (Q05769 whole entry): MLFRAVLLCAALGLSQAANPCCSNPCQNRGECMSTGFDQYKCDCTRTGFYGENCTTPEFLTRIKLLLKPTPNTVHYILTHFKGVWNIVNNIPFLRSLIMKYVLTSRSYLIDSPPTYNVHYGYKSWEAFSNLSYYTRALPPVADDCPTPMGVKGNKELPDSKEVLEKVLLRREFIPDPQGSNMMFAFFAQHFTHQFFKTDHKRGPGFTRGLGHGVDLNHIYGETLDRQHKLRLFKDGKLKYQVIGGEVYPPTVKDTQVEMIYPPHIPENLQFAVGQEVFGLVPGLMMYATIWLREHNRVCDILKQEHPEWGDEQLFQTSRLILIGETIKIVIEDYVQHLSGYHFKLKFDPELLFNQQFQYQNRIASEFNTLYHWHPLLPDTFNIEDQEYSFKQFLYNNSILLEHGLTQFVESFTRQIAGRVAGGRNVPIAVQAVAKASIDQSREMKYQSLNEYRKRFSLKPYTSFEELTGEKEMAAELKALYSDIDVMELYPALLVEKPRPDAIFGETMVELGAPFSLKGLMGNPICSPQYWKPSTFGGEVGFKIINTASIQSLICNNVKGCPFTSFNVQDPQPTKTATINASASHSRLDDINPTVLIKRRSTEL

[13] = target: T2, FAAH (fatty-acid amide hydrolase 1); test: Stability assessed as rat FAAH-mediated compound hydrolysis by LC-MS/MS analysis; assay type: ADME; conditions: rat FAAH (fatty-acid amide hydrolase 1), read-out: Stability; in short: as §2
Mus musculus [14] = test: Antiallodynic activity in CD1 mouse model of CFA-induced inflammatory pain assessed as increase in CFA-reduced mechanical paw withdrawal threshold at 20 mg/kg, ip measured at 60 mins post injection; assay type: functional, organism-based; in short: as §1
Mus musculus [15] = test: Antiallodynic activity in CD1 mouse model of CFA-induced inflammatory pain assessed as increase in CFA-reduced mechanical paw withdrawal threshold at 20 mg/kg, ip measured up to 30 mins post injection; assay type: functional, organism-based; in short: as §1
Mus musculus [16] = test: Antiallodynic activity in CD1 mouse model of CFA-induced inflammatory pain assessed as increase in CFA-reduced mechanical paw withdrawal threshold at 20 mg/kg, ip measured at 120 mins post injection; assay type: functional, organism-based; in short: as §1

SMILES | Ki (Cannabinoid receptor 2 [2]) | Emax [5] | Ki (Cannabinoid receptor 2 [8]) | Ki (Cannabinoid receptor 1 [9]) | Ki (Cannabinoid receptor 1 [10]) | EC50 (Cannabinoid receptor 1 [7]; read-out: EC50) | Stability [12] | other results
CCCCC/C=C\C/C=C\C/C=C\C/C=C\CCCC(=O)NCCO [ANANDAMIDE] | > 1000 nM | 61% | – | – | – | – | – | Activity (Mus musculus [1]): Active; half-life [3]: 13.2 min; Activity (Mus musculus [4]): inactive; half-life [6]: 12.1 min
CCCCC/C=C\[C@@H](C)/C=C\C/C=C\C/C=C\CCCC(=O)NCCO | > 1000 nM | inactive | > 1000 nM | > 1000 nM | > 1000 nM | – | – | EC50 (Cannabinoid receptor 1 [7]; hek293): Not Active
C#CCNC(=O)CCC/C=C\C/C=C\C/C=C\[C@@H](C)/C=C\CCCCC | 74 nM | 89% | 11.2 nM | 8.6 nM | 4.3 nM | 10.4 nM | – | half-life [11]: 30 min
CCCCC/C=C\C/C=C\C/C=C\[C@H](C)/C=C\CCCC(=O)NCCO | 7.5 nM | 100% | 24.7 nM | 326 nM | 1.7 nM | 4.8 nM | Stable | –
C[C@H](/C=C\C/C=C\C/C=C\CCCC(=O)N[C@H](C)CO)/C=C\CCCOc1ccccc1 | > 1000 nM | – | 286 nM | 65 nM | 83 nM | – | – | –
CCCCC/C=C\C/C=C\C/C=C\[C@H](C)/C=C\CCCC(=O)N[C@H](C)CO | 19.8 nM | 100% | 12.8 nM | 4.6 nM | 2.2 nM | 28.4 nM | Stable | half-life [13]: 30 min; half-life [11]: 30 min
CCCCC/C=C\C/C=C\C/C=C\[C@@H](C)/C=C\CCCC(=O)N[C@H](C)CO | > 1000 nM | 98% | 120 nM | 29.3 nM | 21.4 nM | 58.3 nM | Stable | –
C[C@H](/C=C\C/C=C\C/C=C\CCCC(=O)NC1CC1)/C=C\CCCCCN=[N+]=[N-] | 13.3 nM | 85% | 8.5 nM | 10.5 nM | 6.3 nM | 1.9 nM | – | –
CCCCC/C=C\[C@H](C)/C=C\C/C=C\C/C=C\CCCC(=O)NCCO | 137 nM | 88% | 50.5 nM | > 1000 nM | 4.8 nM | 13.2 nM | Stable | half-life [3]: 13.5 min
CCCCC/C=C\[C@@H](C)/C=C\C/C=C\C/C=C\CCCC(=O)N[C@H](C)CO | > 1000 nM | – | – | > 1000 nM | > 1000 nM | – | – | –
CCCCC/C=C\[C@H](C)/C=C\C/C=C\C/C=C\CCCC(=O)NCCCl | 401 nM | – | 10.4 nM | 45.3 nM | 3.9 nM | – | – | –
CCCCC/C=C\C/C=C\[C@@H](C)/C=C\C/C=C\CCCC(=O)NCCO | > 1000 nM | – | > 1000 nM | > 1000 nM | > 1000 nM | – | – | –
CCCCC/C=C\[C@H](C)/C=C\C/C=C\C/C=C\CCCC(=O)NC1CC1 | 57.5 nM | 88% | 4.3 nM | 14.7 nM | 1.5 nM | 0.3 nM | Stable | half-life [3]: 25.2 min
CCCCC/C=C\C/C=C\C/C=C\C/C=C\CCCC(=O)N[C@H](C)CO [METHANANDAMIDE] | > 1000 nM | – | – | – | – | – | – | Activity (Mus musculus [1]): Active; Activity (Mus musculus [14]): Active; Activity (Mus musculus [15]): Active; Activity (Mus musculus [16]): inactive
C[C@H](/C=C\C/C=C\C/C=C\CCCC(=O)NC1CC1)/C=C\CCCCCN=C=S | 47.7 nM | – | 22.1 nM | 20.3 nM | 15.6 nM | – | – | –
CCCCC/C=C\[C@H](C)/C=C\C/C=C\C/C=C\CCCC(=O)NC1CCCC1 | 387 nM | – | 139 nM | 123 nM | 79 nM | – | – | half-life [11]: 30 min
CCCCC/C=C\C/C=C\C/C=C\[C@@H](C)/C=C\CCCC(=O)NCCO | > 1000 nM | inactive | 188 nM | > 1000 nM | 520 nM | – | Stable | EC50 (Cannabinoid receptor 1 [7]; hek293): Not Active
CCCCC/C=C\[C@H](C)/C=C\C/C=C\C/C=C\CCCC(=O)NC1CCC1 | 90 nM | 92% | 6.8 nM | 17.6 nM | 23.1 nM | 36.1 nM | Stable | half-life [11]: 30 min
CCCCC/C=C\C/C=C\[C@H](C)/C=C\C/C=C\CCCC(=O)NCCO | > 1000 nM | – | > 1000 nM | > 1000 nM | > 1000 nM | – | – | –
